From ChEMBL document CHEMBL1132993, “Novel benzofuran and benzothiophene biphenyls as inhibitors of protein tyrosine phosphatase 1B with antihyperglycemic properties” (J Med Chem, 2000)

Tested on: Mus musculus
Assay: percentage decrease in plasma glucose in the ob/ob mouse model at 25 mg/Kg/day administered per orally
Format: functional
Settings: not given
Summary of the method: (§1)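 Genetically obese C57 B1/6J ob/ob diabetic mice, four to six per group, dosed orally once daily for 4 days. Plasma glucose is expressed as percent change relative to the vehicle-treated group, with p < 0.05 versus vehicle. Changes that are not significant are generally less than -15%. Ciglitazone served as the reference standard.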

SMILES	Decrease [%]
COc1ccc(Cc2sc3ccccc3c2-c2ccc(-c3ccc(O[C@H](Cc4ccccc4)C(=O)O)cc3)cc2)c(OC)c1	24
COc1ccc(-c2cc(-c3ccc(-c4c(Cc5ccccc5)sc5ccccc45)cc3)cc(-c3ccc(OC)cc3)c2OCC(=O)O)cc1	26
O=C(O)[C@@H](Cc1ccccc1)Oc1ccc(-c2ccc(-c3c(Cc4ccc(O)cc4O)sc4ccccc34)cc2)cc1	20
COc1ccc(-c2cc(-c3ccc(-c4c(Cc5ccccc5)sc5ccccc45)cc3)cc(Br)c2OCC(=O)O)cc1	30
O=C(O)c1ccc(S(=O)(=O)Oc2ccc(-c3ccc(-c4c(Cc5ccccc5)oc5ccccc45)cc3)cc2)cc1O	18
CC(Cc1ccccc1)(Oc1ccc(-c2ccc(-c3c(Cc4ccccc4)oc4ccccc34)cc2)cc1)C(=O)O (centres undefined)	30
O=C(O)CCNc1cc(-c2ccc(-c3c(Cc4ccccc4)oc4ccccc34)cc2)ccc1OCCc1ccccc1	17
CCCCCCC(Oc1c(Br)cc(-c2ccc(-c3c(Cc4ccccc4)oc4ccccc34)cc2)cc1Br)C(=O)O (centres undefined)	27
O=C(O)[C@@H](Cc1ccccc1)Oc1ccc(-c2ccc(-c3c(C(O)c4ccccc4)oc4ccccc34)cc2)cc1 (some centres undefined)	21
COc1ccc(Cc2sc3ccccc3c2-c2ccc(-c3ccc(O[C@H](Cc4ccccc4)C(=O)O)cc3)cc2)cc1OC	24
Cc1oc(-c2ccc(C(F)(F)F)cc2)nc1-c1ccc(-c2ccc(OC(Cc3ccccc3)C(=O)O)cc2)cc1 (centres undefined)	27
C[C@@H](Oc1ccc(-c2ccc(-c3c(Cc4ccccc4)oc4ccccc34)cc2)cc1)C(=O)O	-1

Biological target: T1, Tyrosine-protein phosphatase non-receptor type 1 (Homo sapiens) (UniProt P18031)
T1 sequence (whole entry): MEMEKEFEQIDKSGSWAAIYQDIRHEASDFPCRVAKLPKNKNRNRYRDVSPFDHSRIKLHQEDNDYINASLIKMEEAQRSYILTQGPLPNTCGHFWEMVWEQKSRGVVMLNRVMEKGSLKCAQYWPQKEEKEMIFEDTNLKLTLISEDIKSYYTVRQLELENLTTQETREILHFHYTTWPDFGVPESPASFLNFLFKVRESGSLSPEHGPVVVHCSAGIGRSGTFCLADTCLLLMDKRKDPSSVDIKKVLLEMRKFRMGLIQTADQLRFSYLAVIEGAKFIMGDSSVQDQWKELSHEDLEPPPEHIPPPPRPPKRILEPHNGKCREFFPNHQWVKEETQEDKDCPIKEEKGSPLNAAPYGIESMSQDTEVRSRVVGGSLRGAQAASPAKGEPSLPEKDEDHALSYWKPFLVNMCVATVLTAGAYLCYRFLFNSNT
Assay: In vitro inhibitory activity against recombinant human Protein Tyrosine Phosphatase 1b at a concentration of 1 uM
Settings: not given
Summary of the method: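 Recombinant human PTP1B was preincubated 10 min at 37 °C with compound at 1 µM, then given 50 µM tri-phosphorylated insulin receptor dodecapeptide for 30 min at 37 °C. Liberated phosphate was measured by malachite green-molybdate absorbance at 650 nm, in quadruplicate. Values are inhibition expressed as percent of phosphatase control.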

SMILES	Average inhibition
O=C(O)[C@@H](Cc1ccccc1)Oc1ccc(-c2ccc(-c3nc4cccnc4n3Cc3ccccc3)cc2)cc1	-19
Oc1ccc(-c2ccc(-c3c(Cc4ccccc4)oc4ccccc34)cc2)cc1Br	-59
Oc1c(Br)cc(-c2ccc(-c3c(Cc4ccccc4)oc4ccccc34)cc2)cc1Br	-43

Tested on: Mus musculus
Assay: percentage decrease in plasma glucose in the ob/ob mouse model at 100 mg/kg/day administered per orally
Format: functional
Settings: route oral
Summary of the method: as §1

SMILES	Decrease [%]
O=C(O)c1ccc(S(=O)(=O)Oc2c(Br)cc(-c3ccc(-c4c(Cc5ccccc5)sc5ccccc45)cc3)cc2Br)cc1O	25
CCCCc1sc2ccccc2c1-c1ccc(-c2ccc(O[C@H](Cc3ccccc3)C(=O)O)cc2)cc1	27
O=C(O)[C@@H](Cc1ccccc1)Oc1ccc(-c2ccc(-c3c(Cc4ccccc4)oc4ccccc34)cc2)cc1	35
CC(Cc1ccccc1)(Oc1ccc(-c2ccc(-c3c(Cc4ccccc4)oc4ccccc34)cc2)cc1)C(=O)O (centres undefined)	28
O=C(O)[C@@H](Cc1ccccc1)Oc1ccc(-c2ccc(-c3c(C(O)c4ccccc4)oc4ccccc34)cc2)cc1 (some centres undefined)	-1
O=C(O)[C@@H](Cc1ccccc1)Oc1ccc(-c2ccc(-c3c(Cc4ccccc4)sc4ccccc34)cc2)cc1	37
CCCCc1oc2ccccc2c1-c1ccc(-c2ccc(OC(Cc3ccccc3)C(=O)O)cc2)cc1 (centres undefined)	34
CCCCc1oc2ccccc2c1C(=O)c1ccc2c(Br)c(OCn3cnnn3)ccc2c1	25
CCCCc1sc2ccccc2c1-c1ccc(-c2ccc(O[C@@H](C(=O)O)c3ccccc3)cc2)cc1	28
O=C(O)C(Cc1ccccc1)Oc1ccc(-c2ccc(-c3c(Cc4ccccc4)oc4ccccc34)cc2)cc1 (centres undefined)	40
CCCCc1oc2ccccc2c1Cc1ccc2c(Br)c(OC(Cc3ccccc3)C(=O)O)ccc2c1 (centres undefined)	26
C[C@@H](Oc1ccc(-c2ccc(-c3c(Cc4ccccc4)oc4ccccc34)cc2)cc1)C(=O)O	39

Biological target: T2, Tyrosine-protein phosphatase non-receptor type 1 (Homo sapiens, UniProt P18031)
T2 sequence (P18031 whole entry): T1 sequence (whole entry)
Assay: In vitro inhibitory activity against human recombinant protein tyrosine phosphatase 1b (PTP1B)
Settings: not given
Summary of the method: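 Recombinant human PTP1B, diluted in pH 7.4 Tris-HCl/EDTA/β-mercaptoethanol buffer, preincubated 10 min at 37 °C with compound in HEPES pH 7.4. Reaction ran 30 min at 37 °C. Released phosphate was read by malachite green-ammonium molybdate at 650 nm, in quadruplicate. IC50 came from four-parameter logistic regression.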

SMILES	IC50 [nM]
O=C(O)c1ccc(S(=O)(=O)Oc2ccc(-c3ccc(-c4c(Cc5ccccc5)oc5ccccc45)cc3)cc2C2CCCC2)cc1O	28
O=C(O)c1ccccc1C(=O)Nc1cc(-c2ccc(-c3c(Cc4ccccc4)oc4ccccc34)cc2)ccc1O	160
COc1ccc(-c2cc(-c3ccc(-c4c(Cc5ccccc5)sc5ccccc45)cc3)ccc2O[C@H](Cc2ccccc2)C(=O)O)cc1	53
CCCCc1sc2ccccc2c1-c1ccc(-c2ccc(O[C@H](Cc3ccccc3)C(=O)O)cc2)cc1	170
O=C(O)[C@@H](Cc1ccccc1)Oc1ccc(-c2ccc(-c3c(Cc4ccc(O)cc4O)sc4ccccc34)cc2)cc1	120
O=C(O)COc1ccc(-c2ccc(-c3c(Cc4ccccc4)oc4ccccc34)cc2)cc1C1CCCC1	170
CC[C@H](Oc1c(Br)cc(-c2ccc(-c3c(Cc4ccccc4)oc4ccccc34)cc2)cc1Br)C(=O)O	130
Cc1oc(-c2ccc(C(F)(F)F)cc2)nc1-c1ccc(-c2ccc(OCn3cnnn3)cc2)cc1	900
O=C(O)[C@H](Cc1ccccc1)Oc1ccc(-c2ccc(-c3c(Cc4ccccc4)oc4ccccc34)cc2)cc1C1CCCC1	55
Oc1ccc(-c2ccc(-c3c(Cc4ccc(O)cc4O)sc4ccccc34)cc2)cc1	580
COC(=O)C(CCNC(=O)c1ccccc1C(=O)O)Oc1c(Br)cc(-c2ccc(-c3c(Cc4ccccc4)sc4ccccc34)cc2)cc1Br (centres undefined)	54
Cc1oc(-c2ccc(C(F)(F)F)cc2)nc1-c1cccc(-c2ccc(OC(Cc3ccccc3)C(=O)O)cc2)c1 (centres undefined)	1600
O=C(O)[C@H](CCc1ccccc1)Oc1ccc(-c2ccc(-c3c(Cc4ccccc4)oc4ccccc34)cc2)cc1	220
CCCCc1sc2ccccc2c1-c1ccc(-c2ccc(O)cc2)cc1	700
COc1cccc(-c2cc(-c3ccc(-c4c(Cc5ccccc5)sc5ccccc45)cc3)ccc2OCC(=O)O)c1OC	71
O=C(O)COc1c(Br)cc(-c2ccc(-c3c(Cc4ccccc4)sc4ccccc34)cc2)cc1Br	100
O=C(O)CCNc1cc(-c2ccc(-c3c(Cc4ccccc4)oc4ccccc34)cc2)ccc1OCCc1ccccc1	140
O=C(O)[C@@H](Cc1ccccc1)Oc1ccc(-c2ccc(-c3c(Cc4ccccc4)sc4ccccc34)cc2)cc1-c1ccc(Cl)cc1	52
CCCCc1oc2ccccc2c1Cc1ccc2cc(O)ccc2c1	1300
COc1ccc(-c2cc(-c3ccc(-c4c(Cc5ccccc5)sc5ccccc45)cc3)cc(Br)c2OCC(=O)O)c(OC)c1	47
O=C(O)[C@@H](Cc1ccccc1)Oc1ccc(-c2ccc(-c3c(Cc4ccc(F)cc4)sc4ccccc34)cc2)cc1	120
O=C(O)[C@H](CCN1C(=O)c2ccccc2C1=O)Oc1ccc(-c2ccc(-c3c(Cc4ccccc4)oc4ccccc34)cc2)cc1	340
CCCCCCC(Oc1c(Br)cc(-c2ccc(-c3c(Cc4ccccc4)oc4ccccc34)cc2)cc1Br)C(=O)O (centres undefined)	23
Oc1ccc(-c2ccc(-c3c(Cc4ccccc4)oc4ccccc34)cc2)cc1	920
Oc1c(I)cc(-c2ccc(-c3c(Cc4ccccc4)sc4ccccc34)cc2)cc1I	520
O=C(O)[C@H](Cc1ccccc1)Oc1ccc(-c2ccc(-c3c(Cc4ccccc4)oc4ncccc34)cc2)cc1	590

SMILES	IC50 [nM]
O=C(O)[C@@H](Cc1ccccc1)Oc1ccc(-c2ccc(-c3c(C(O)c4ccccc4)oc4ccccc34)cc2)cc1 (some centres undefined)	110
CCCCc1oc2ccccc2c1C(O)c1ccc2cc(O)ccc2c1 (centres undefined)	1100
O=C(O)C(CCN1C(=O)c2ccccc2C1=O)Oc1c(Br)cc(-c2ccc(-c3c(Cc4ccccc4)sc4ccccc34)cc2)cc1Br (centres undefined)	44
O=C(O)[C@@H](Cc1ccccc1)Oc1ccc(-c2ccc(-c3oc4ccccc4c3Cc3ccccc3)cc2)cc1	350
O=C(O)[C@H](Cc1ccccc1)Oc1ccc(-c2ccc(-c3c(Cc4ccccc4)oc4ccc(F)cc34)cc2)cc1	130
COc1ccc(Cc2sc3ccccc3c2-c2ccc(-c3ccc(O[C@H](Cc4ccccc4)C(=O)O)cc3)cc2)cc1OC	120
CCCCc1oc2ccccc2c1Cc1ccc2c(Br)c(OCn3cnnn3)ccc2c1	700
CCCCc1oc2ccccc2c1Cc1ccc2c(Br)c(OCC(=O)O)ccc2c1	1400
O=C(O)c1ccccc1C(=O)NCCC(Oc1c(Br)cc(-c2ccc(-c3c(Cc4ccccc4)sc4ccccc34)cc2)cc1Br)C(=O)O (centres undefined)	180
CC(=O)Oc1cc(S(=O)(=O)Oc2ccc(-c3ccc(-c4coc5ccccc45)cc3)cc2)ccc1C(=O)O	1160
O=C(O)c1ccc(COc2ccc(-c3ccc(-c4c(Cc5ccccc5)oc5ccccc45)cc3)cc2)cc1	360
CCCCc1oc2ccccc2c1C(=O)c1ccc2c(Br)c(OCn3cnnn3)ccc2c1	1100
CCCCc1sc2ccccc2c1-c1ccc(-c2ccc(O[C@@H](C(=O)O)c3ccccc3)cc2)cc1	110
Oc1ccc(Cc2sc3ccccc3c2-c2ccc(-c3ccc(O)cc3)cc2)cc1	1080
O=C(O)[C@@H](Cc1ccccc1)Oc1ccc(-c2ccc(-c3c(Cc4nccs4)sc4ccccc34)cc2)cc1	1160
O=C(O)COc1ccc(-c2ccc(-c3c(Cc4ccccc4)sc4ccccc34)cc2)cc1-c1ccccc1	100
CCCCc1oc2ccccc2c1Cc1ccc(-c2ccc(OCn3cnnn3)cc2)cc1	510
CCOc1ccc(-c2cc(-c3ccc(-c4c(Cc5ccccc5)sc5ccccc45)cc3)ccc2OCC(=O)O)cc1	52
CCCCc1oc2ccccc2c1C(=O)c1ccc2c(Br)c(OC(Cc3ccccc3)C(=O)O)ccc2c1 (centres undefined)	1200
Cc1oc(-c2ccc(C(F)(F)F)cc2)nc1-c1ccc2c(Br)c(OCC(=O)O)ccc2c1	1300
Cc1ccc2oc(Cc3ccccc3)c(-c3ccc(-c4ccc(O[C@H](Cc5ccccc5)C(=O)O)cc4)cc3)c2c1	410
O=C(O)CNc1cc(-c2ccc(-c3c(Cc4ccccc4)oc4ccccc34)cc2)ccc1OCCc1ccccc1	82
O=C(c1ccccc1)c1oc2ccccc2c1-c1ccc(-c2ccc(O)cc2)cc1	740
CCCCc1oc2ccccc2c1Cc1ccc2c(I)c(OC(Cc3ccccc3)C(=O)O)ccc2c1 (centres undefined)	320
CCCCc1oc2ccccc2c1Cc1ccc2c(I)c(O)ccc2c1	380
O=C(O)CCCOc1ccc(-c2ccc(-c3c(Cc4ccccc4)sc4ccccc34)cc2)cc1Br	170
